Assay results published in publication PMC11571001 (ACS Medicinal Chemistry Letters, 2024).
“Also recorded” adds a separate entry of the source.

Experiments:
[1] = tested on: HeLa cells; assay: Cellular ADP-ribosylation in H2O2-stimulated HeLa cells; assay type: cell-based, human; conditions: H2O2 1 mM, inhibitor 100 μM, 20 minutes
Summary of the method: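 HeLa cells were stimulated with H2O2 and treated without or with test compound at 100 μM. Cellular ADP-ribosylation was imaged by confocal microscopy using an AF1521 macrodomain-based pan-ADPr binding reagent. Lysates were immunoblotted with the same pan-ADPr reagent, with anti-GAPDH as loading control. Densitometry was normalized to loading controls, and significance was reported as p < 0.05 and p < 0.01.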

[2] = target: catalytic domain of human PARP5a (Homo sapiens, UniProt O95271); assay: PARP5a auto-ADP-ribosylation, immunoblot with pan-ADPr binding reagent; assay type: biochemical; conditions: compound 100 μM, 300 μM NAD+
[3] = tested on: HAP1 wild-type cell lysates; assay: Protein ADP-ribosylation in HAP1 wild-type cell lysates, immunoblot; assay type: biochemical, human; conditions: compound 100 μM; 600 μM NAD+; olaparib 100 μM as control
[4] = target: full-length human PARP2 (Homo sapiens, UniProt Q9UGN5); assay: PARP2 auto-poly-ADP-ribosylation, immunoblot with anti-PAR antibody; assay type: biochemical; conditions: compound 100 μM, 300 μM NAD+
Summary of the method: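 Full-length human enzyme was recombinantly expressed in and purified from bacteria. Auto-PARylation was run in the absence and presence of test compound at 100 μM. Immunoblots were probed with anti-PAR antibody and band signal was quantified.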

[5] = target: T1, catalytic domain of human PARP10 (Homo sapiens, UniProt Q53GL7); assay: PARP10 auto-ADP-ribosylation; assay type: biochemical; conditions: compound 100 μM; 300 μM NAD+; pan-ADPr binding reagent immunoblot
T1 sequence (Q53GL7 806-1025 limits assumed): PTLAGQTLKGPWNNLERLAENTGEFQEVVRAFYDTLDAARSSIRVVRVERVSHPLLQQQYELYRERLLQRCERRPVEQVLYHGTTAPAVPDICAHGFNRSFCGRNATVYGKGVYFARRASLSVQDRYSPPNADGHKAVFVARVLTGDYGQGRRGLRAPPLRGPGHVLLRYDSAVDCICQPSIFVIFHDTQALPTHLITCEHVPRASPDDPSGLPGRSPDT

[6] = tested on: HAP1/PARP1-knockout cell lysates; assay: Protein ADP-ribosylation in HAP1/PARP1-KO cell lysates, immunoblot; assay type: biochemical, human; conditions: compound 100 μM; 600 μM NAD+; olaparib 100 μM as control

Chain of full-length human PARP2 (Q9UGN5 whole entry): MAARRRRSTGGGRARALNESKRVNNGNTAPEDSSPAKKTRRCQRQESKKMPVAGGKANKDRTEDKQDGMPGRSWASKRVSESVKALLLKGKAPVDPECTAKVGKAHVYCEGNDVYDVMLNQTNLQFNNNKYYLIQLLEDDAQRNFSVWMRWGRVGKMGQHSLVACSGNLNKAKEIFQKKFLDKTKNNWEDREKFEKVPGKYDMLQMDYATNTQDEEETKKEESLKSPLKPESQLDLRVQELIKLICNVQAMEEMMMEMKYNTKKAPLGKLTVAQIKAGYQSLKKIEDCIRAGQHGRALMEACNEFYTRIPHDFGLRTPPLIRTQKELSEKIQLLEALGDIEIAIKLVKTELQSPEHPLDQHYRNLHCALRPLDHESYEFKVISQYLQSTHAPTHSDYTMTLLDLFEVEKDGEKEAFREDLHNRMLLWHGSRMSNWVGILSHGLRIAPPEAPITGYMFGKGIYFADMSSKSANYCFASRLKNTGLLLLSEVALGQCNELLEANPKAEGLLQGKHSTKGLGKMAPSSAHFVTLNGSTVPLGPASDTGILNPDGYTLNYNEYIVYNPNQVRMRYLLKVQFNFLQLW
Chain of catalytic domain of human PARP5a (O95271 1112-1317): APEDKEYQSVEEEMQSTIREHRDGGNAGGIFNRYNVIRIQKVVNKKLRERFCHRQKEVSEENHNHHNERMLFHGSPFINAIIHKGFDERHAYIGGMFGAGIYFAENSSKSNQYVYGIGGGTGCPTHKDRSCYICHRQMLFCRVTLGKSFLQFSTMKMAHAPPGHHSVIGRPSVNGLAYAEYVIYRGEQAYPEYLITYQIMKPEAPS

| SMILES | effect on cellular ADP-ribosylation triggered by H2O2 [1] | inhibition of PARP2-catalyzed auto-modification (PARylation) [4] | also measured |
| --- | --- | --- | --- |
| CC(=O)c1cccc(CCOc2ccccc2C(N)=O)c1 [compound 7] | no significant impact |  |  |
| CC(=O)c1cccc(COc2ccccc2C(N)=O)c1 [compound 3] |  | functions as an inhibitor for PARP2; also recorded: significantly inhibit | inhibition of PARP5a-catalyzed auto-ADP-ribosylation [2]: significantly decreased levels of ADP-ribosylation; inhibition of protein ADP-ribosylation in HAP1-WT cell lysates [3]: significantly higher than those of olaparib-treated ones; inhibition of PARP10-catalyzed auto-ADP-ribosylation [5]: significantly decreased levels of ADP-ribosylation; inhibition of protein ADP-ribosylation in HAP1/PARP1-KO cell lysates [6]: no significant differences to those of olaparib-treated ones and non-modified controls |
| CC(=O)c1cccc([C@@H](C)Oc2ccccc2C(N)=O)c1 [compound 4] |  | reduced inhibition activities |  |
| CC(=O)c1cccc(CCOc2ccc(F)cc2C(N)=O)c1 [compound 8] | no significant impact |  |  |
| CC(=O)c1cccc([C@H](C)Oc2ccccc2C(N)=O)c1 [compound 5] |  | reduced inhibition activities |  |
| O=C(c1cc(Cc2n[nH]c(=O)c3ccccc23)ccc1F)N1CCN(C(=O)C2CC2)CC1 [olaparib, reference compound] | largely suppressed |  |  |
| CC(=O)c1cccc(CCCOc2ccccc2C(N)=O)c1 [compound 9] |  | reduced inhibition activities |  |
